High-throughput results as filed in PubChem.
DNA FID counter: counter-screen for HCV NS3 helicase inhibitors: DNA intercalator displacement; DNA fluorescent intercalator displacement, fluorescence; inhibition, % at 7.9 µM; 290,000 tested, 0.17% active; AID 1845; in the data active = inhibition above about 37%;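 note: 0% = vehicle and 100% = reference compound; higher means more ethidium bromide displaced from hairpin DNA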
NS3 helicase inh: blocks Hepatitis C virus NS3 helicase unwinding. 290,000 tested, 0.56% active. NS3 helicase DNA unwinding, Cy5 molecular beacon fluorescence. inhibition, % at 10.9 µM. AID 1800;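 active = inhibition above the mean of all tested compounds plus 3 SD, set per campaign, cut at about 35% in these data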;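 note: 0% = DMSO wells and 100% = thioflavine S control wells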
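System: Hepatitis C virus NS3 helicase domain fragment enzyme | Reagent: Annealed dual-labelled DNA beacon duplex, ATP-started | Compound dosing: 10.9 µM single point, 0.8% DMSO | Incubation: 1 h reaction at 25 °C, ATP-initiated | Technique: Cy5 fluorescence | Evaluation: Percent inhibition from t60/t0 fluorescence ratio | Benchmarks: Low DMSO, high thioflavine S at 110 µM | Replication: Singlicate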
EBNA-1 inhibitor: blocks EBNA-1 binding to DNA; EBNA-1 DNA binding, fluorescence polarization; inhibition, % at 14.8 µM; 300,000 tested, 0.34% active; in the data active = inhibition above about 28%
FGF22 binding: FGF22 (human) thermal shift binding; 340,000 tested, 1.5% active; recombinant FGF22 thermal shift, SYPRO orange fluorescence; percent of sucrose octasulfate shift, DMSO zero; activity (Tm shift, normalised), % at 9.99 µM; AID 651658;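 active = mean Tm shift, scaled 0 neutral to 100 positive control, at about 1.3% or above, every replicate too, limit read from the data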
Target sequence (Q9HCT0 whole entry, looked up): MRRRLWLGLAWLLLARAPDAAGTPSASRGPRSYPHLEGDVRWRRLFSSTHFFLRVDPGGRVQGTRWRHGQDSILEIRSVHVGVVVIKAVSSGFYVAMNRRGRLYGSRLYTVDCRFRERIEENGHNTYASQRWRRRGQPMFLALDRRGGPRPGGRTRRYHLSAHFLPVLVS
ZTA counter: counter-screen for EBNA-1 inhibitors: inhibitors of Epstein-Barr virus ZTA | P03206 | ZTA-DNA binding, fluorescence polarization | inhibition, % at 11 µM | 320,000 tested, 0.15% active | AID 2234; in the data active = inhibition above about 33%
Target sequence (P03206 whole entry, looked up): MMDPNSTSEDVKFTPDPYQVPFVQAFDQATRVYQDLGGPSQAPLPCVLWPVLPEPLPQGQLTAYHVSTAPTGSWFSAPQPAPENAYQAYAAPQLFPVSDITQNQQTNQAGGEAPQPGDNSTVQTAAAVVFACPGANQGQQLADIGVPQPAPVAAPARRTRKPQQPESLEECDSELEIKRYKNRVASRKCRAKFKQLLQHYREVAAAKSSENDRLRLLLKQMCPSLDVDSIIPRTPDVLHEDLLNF
GRIN3A LBD mod: modulates the human NR3A ligand-binding domain; NR3A LBD differential scanning fluorimetry, Tm shift; 0% = protein alone, 100% = glycine-bound protein; Tm shift relative to glycine control, % at 25 µM; 340,000 tested, 2.5% active;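 active = melting temperature shift of at least 10% of the positive control shift, at one fixed dose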
* hit, by the source's call; . = no result given. An excerpt weighted towards active compounds, which were near 3.6% of everything screened.

SMILES | DNA FID counter | NS3 helicase inh | EBNA-1 inhibitor | FGF22 binding | ZTA counter | GRIN3A LBD mod
COc1ccc(-n2nnnc2-c2cccnc2)cc1 | -2 | 4 | -13 | . | 2 | 15*
Cc1cc(C(=O)N/N=C/c2ccc[nH]2)n[nH]1 | 9 | 11 | -2 | 43* | -1 | 2
O=C1C(=O)N(CC(=O)N2CCCC2)c2ccccc21 | -3 | -1 | -2 | 43* | 1 | 0
COc1cc(Cl)c(C)cc1NC(=O)c1ccc(NS(=O)(=O)c2ccc(F)c(F)c2)cc1 | -2 | 2 | 2 | 1 | -4 | 32*
CCc1cccc(N=c2c([N+](=O)[O-])nn(-c3ccc(Cl)cc3)n2O)c1 | 0 | -3 | 7 | 0 | -6 | -3
COc1ccc(C(CC(=O)N2CCCC(C)C2)c2c(OC)cc(OC)c3c(-c4ccccc4)cc(=O)oc23)cc1 (configuration not stated) | . | . | -4 | 0 | 7 | 16*
COc1cccc(OCc2nnc(-c3cccs3)o2)c1 | -14 | 6 | -14 | 43* | 2 | .
O=C(Cc1ccccc1)NNC(=O)Cc1ccccc1 | -5 | 2 | -2 | 0 | -11 | -3
C=CCOc1ccc(/C=C/C(=O)Nc2ccc(C(=O)NC)cc2)cc1 | -15 | -17 | -14 | 0 | -18 | 24*
CS(=O)(=O)c1ccc2nc(NC(=O)c3ccccc3)sc2c1 | -5 | 12 | -7 | 0 | 7 | 3
COc1ccccc1C(=O)Nc1ccccn1 | 0 | -2 | 4 | . | 3 | 1
C[C@H]1CN([C@@H](C)CO)C(=O)c2cccc(NC(=O)c3cnccn3)c2O[C@H]1CN(C)C(=O)NC1CCCCC1 | . | . | . | 0 | . | .
COc1ccc(Cl)cc1NC(=O)COC(=O)C1CCCCC1 | . | . | . | 0 | 11 | 1
CCN(CC)c1ccc(/C=N/NC(=O)c2cc(C)nc3ccccc23)cc1 | -25 | -2 | -1 | 0 | -5 | -2
Cc1ccc(SCc2c(C(=O)N/N=C/c3ccco3)nnn2-c2nonc2N)cc1 | . | . | . | 0 | . | .
COc1ccc2c3c([nH]c2c1)[C@H](CO)N(Cc1ccccc1F)CC31CCN(C(=O)C2CCC2)CC1 | . | . | . | 0 | . | .
C=C(C)CN(CC)C(=O)CC1C(=O)NCCN1Cc1c(F)cccc1Cl (configuration not stated) | -21 | 5 | 9 | 43* | -16 | 0
CC(C)[C@@H](CO)N(C)S(=O)(=O)c1ccccc1Br | . | . | . | 0 | . | 11*
Cc1cc(C(=O)Nc2cccc3c2O[C@@H](CN(C)Cc2ccncc2)[C@H](C)CN([C@H](C)CO)C3=O)n(C)n1 | . | . | . | 0 | . | .
Cc1noc(C)c1NC(=O)Nc1cccc2c1O[C@@H](CN(C)S(=O)(=O)c1ccc(Cl)cc1)[C@H](C)CN([C@@H](C)CO)C2=O | . | . | . | 0 | . | .
O=C(CCC(=O)c1ccc(F)cc1)Nc1cccc(C(F)(F)F)c1 | -1 | -4 | 7 | 0 | -14 | -13
CC(C)NC(=O)C12CC3CC(C1)CC(C(=O)NC(C)C)(C3)C2 | 3 | 2 | 11 | 44* | 8 | -2
O=C(N[C@@H]1CC[C@H](CCNC(=O)C2CCCC2)O[C@H]1CO)c1ccccn1 | . | . | . | 0 | . | .
Cc1ccccc1OS(=O)(=O)c1cn(C)c(=O)n(C)c1=O | -2 | -7 | -5 | 43* | 6 | -1
CC(=O)Nc1ccc(-c2nc3ccc(NC(C)=O)cc3o2)cc1 | -8 | -9 | -2 | 0 | 7 | 11*
SMILES | DNA FID counter | NS3 helicase inh | EBNA-1 inhibitor | FGF22 binding | ZTA counter | GRIN3A LBD mod
COc1cc(-c2oc3cc(O)cc(O)c3c(=O)c2O[C@@H]2O[C@H](COC3O[C@@H](C)[C@H](O)[C@@H](O)[C@H]3O)[C@@H](O)[C@H](O)[C@H]2O)ccc1O (some centres not stated) | . | . | . | 0 | . | 13*
COC(=O)c1[nH]c2ccc(F)cc2c1NC(=O)C1=COCCO1 | -2 | 2 | -2 | . | 9 | 17*
COc1ccccc1C1CC(c2c(-c3ccccc3)c3cc(Cl)ccc3[nH]c2=O)=NN1S(C)(=O)=O (configuration not stated) | -13 | -3 | -4 | . | 5 | 25*
CO[C@H]1CN(C)C(=O)c2ccc(NC(C)=O)cc2OC[C@@H](C)N(C(=O)C2CCCCC2)C[C@H]1C | . | . | . | 0 | . | .
COc1ccc(-c2cn(CC[C@@H]3CC[C@@H](N)[C@H](CO)O3)nn2)cc1 | . | . | . | 0 | . | .
c1ccc(Sc2ncnc3c2oc2ccccc23)cc1 | -13 | -1 | -1 | . | 5 | 34*
COCC(=O)Nc1ccc2c(c1)[C@H]1C[C@H](CC(=O)O)O[C@H](CO)[C@H]1O2 | . | . | . | 0 | . | .
CC[C@@]1(C(=O)OC)N[C@H](CN(C)C(=O)c2ccc(C)cc2)[C@@H]2C(=O)N(C)C(=O)[C@@H]21 | . | . | . | 44* | . | 1
CN(C)C(=O)C[C@H]1C[C@H]2c3cc(NC(=O)C4CCOCC4)ccc3O[C@H]2[C@H](CO)O1 | . | . | . | 0 | . | .
C[C@@H]1CN([C@@H](C)CO)C(=O)Cc2cc(NC(=O)CCC(F)(F)F)ccc2O[C@@H]1CN(C)Cc1ccccc1 | . | . | . | 0 | . | .
Cc1ccc(S(=O)(=O)N(C)C[C@@H]2Oc3ccc(NC(=O)C4CC4)cc3C(=O)N([C@@H](C)CO)C[C@H]2C)cc1 | . | . | . | 0 | . | .
O=S(=O)(c1ccc(Cl)c(NC(=S)Nc2cccc(O)c2)c1)N1CCOCC1 | -3 | -5 | 1 | 1.7* | 3 | 5
C[C@H](CO)N1C[C@H](C)[C@@H](CN(C)S(=O)(=O)c2ccc(F)cc2)Oc2c(NS(=O)(=O)c3ccc(Cl)cc3)cccc2C1=O | . | . | . | 0 | . | .
O=C(NCC[C@@H]1CC[C@@H](NC(=O)C2CC2)[C@H](CO)O1)Nc1ccc(Cl)cc1 | . | . | . | 1 | . | .
O=C(C[C@H]1CC[C@@H]2[C@H](COC[C@H](O)CN2CC2CCCCC2)O1)NCC1CC1 | . | . | . | 0 | . | .
CCN(CC)c1ccc(C(=C2C=CC(=[N+](CC)CC)C=C2)c2ccccc2)cc1 | . | . | . | 0 | . | -88
CCCCCC1CC(CC(=O)NC(=S)Nc2ccc([N+](=O)[O-])cc2)C(=O)O1 (configuration not stated) | 0 | -14 | -2 | . | 5 | 15*
NC(N)=NCCCC(NC(=O)c1ccccc1)C(=O)Nc1ccc([N+](=O)[O-])cc1 (configuration not stated) | . | . | -9 | 0 | -1 | 16*
O=C(C[C@@H]1CC[C@H]2[C@@H](COC[C@H](O)CN2Cc2ccc(F)cc2)O1)NCc1ccncn1 | . | . | . | 0 | . | .
COc1ccc(S(=O)(=O)N2CCc3ccccc3C2)cc1OC | -15 | 0 | 3 | 1 | -1 | 14*
C[C@H]1CN([C@@H](C)CO)C(=O)c2cc(C#CC(C)(C)O)cnc2O[C@@H]1CN(C)C(=O)CN(C)C | . | . | . | 0 | . | .
